From ChEMBL document CHEMBL2062365, “Suppressive effects of coumarins from Mammea siamensis on inducible nitric oxide synthase expression in RAW264.7 cells” (Bioorg Med Chem, 2012)
Active and inactive are the calls of the source. No cut-off for these calls is given here.

Tests used:
RAW264.7 [1] = test: Antiinflammatory activity in mouse RAW264.7 cells assessed as inhibition of LPS-induced NO production at 10 uM incubated for 10 mins prior to LPS-challenge measured after 18 hrs by Griess method relative to control; assay type: functional
Method in brief: (§1)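 RAW264.7 cells (DMEM, 10% FBS, 37 °C, 5% CO2) seeded at 2.5 × 10^5 cells/well. After 6 h, nonadherent cells were washed off. Adherent cells were exposed to test compound for 10 min, then to LPS (E. coli 055:B5, final 10 µg/mL) for 18 h. Supernatant nitrite was measured by Griess reaction. Inhibition % = (A−B)/(A−C)×100, with C as the no-LPS control. IC50 was read graphically; N = 4, mean ± SEM. CAPE was the reference.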

RAW264.7 [2] = test: Antiinflammatory activity in mouse RAW264.7 cells assessed as inhibition of LPS-induced NO production at 30 uM incubated for 10 mins prior to LPS-challenge measured after 18 hrs by Griess method relative to control; assay type: functional; method in brief: as §1
RAW264.7 [3] = test: Antiinflammatory activity in mouse RAW264.7 cells assessed as inhibition of LPS-induced NO production incubated for 10 mins prior to LPS-challenge measured after 18 hrs by Griess method; assay type: functional, cell-based; method in brief: as §1
RAW264.7 [4] = test: Antiinflammatory activity in mouse RAW264.7 cells assessed as inhibition of LPS-induced NO production at 1 uM incubated for 10 mins prior to LPS-challenge measured after 18 hrs by Griess method relative to control; assay type: functional; method in brief: as §1
[5] = Cytotoxicity against mouse RAW264.7 cells assessed as cell viability at 10 uM after 18 hrs by MTT assay; assay type: cell-based; details: read-out: Activity
Method in brief: (§2)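 MTT viability assay. RAW264.7 cells seeded at 1.0 × 10^5 cells/well; after 6 h, nonadherent cells were washed off. Adherent cells were cultured with test compound for 18 h. MTT (5 mg/mL in PBS) was added for 2 h at 37 °C. Formazan was dissolved in isopropanol with 0.04 M HCl and OD read at 570 nm (reference 655 nm).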

[6] = Cytotoxicity against mouse RAW264.7 cells assessed as cell viability at 30 uM after 18 hrs by MTT assay; assay type: cell-based; details: read-out: Activity; method in brief: as §2
RAW264.7 [7] = test: Antiinflammatory activity in mouse RAW264.7 cells assessed as inhibition of LPS-induced NO production at 3 uM incubated for 10 mins prior to LPS-challenge measured after 18 hrs by Griess method relative to control
[8] = Cytotoxicity against mouse RAW264.7 cells assessed as cell viability at 3 uM after 18 hrs by MTT assay; assay type: cell-based; details: read-out: Activity; method in brief: as §2
RAW264.7 [9] = test: Antiinflammatory activity in mouse RAW264.7 cells assessed as inhibition of LPS-induced iNOS expression at 1 to 30 uM incubated for 10 mins prior to LPS-challenge measured after 12 hrs by Western blot analysis; assay type: functional, cell-based
Method in brief: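 RAW264.7 cells (5.0 × 10^6/well, 6-well) adhered for 6 h. Compound was added for 10 min, then LPS (final 10 µg/mL) for 12 h. Lysates were sonicated and normalized by BCA. 50 µg protein/lane was run on 10% SDS–PAGE and transferred to PVDF. Blots were probed for iNOS and β-actin (primary 1:1000, HRP secondary 1:5000) and detected by ECL.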

RAW264.7 [10] = test: Inhibition of SAPK/JNK phosphorylation in LPS-induced mouse RAW264.7 cells at 1 to 30 uM incubated for 10 mins prior to LPS-challenge measured after 30 mins by Western blot analysis; assay type: cell-based
Method in brief: (§3)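 RAW264.7 cells (5.0 × 10^6/well) adhered for 6 h. Compound was added for 10 min, then LPS (final 10 µg/mL) for 30 min. BCA-normalized lysates, 25 µg/lane, were run on 10% SDS–PAGE and transferred to PVDF. Phospho-proteins (p-JNK, p-p38, p-STAT1 Ser727) were blocked in Blocking One-P, others (NF-κB p65) in Blocking One. Primary antibodies 1:1000 for 1 h at rt; detection by ECL.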

[11] = biological target: MAP kinase p38 (Mus musculus) (UniProt P47811+O08911+Q9WUI1+Q9Z1B7); test: Inhibition of p38 phosphorylation in LPS-induced mouse RAW264.7 cells at 1 to 30 uM incubated for 10 mins prior to LPS-challenge measured after 30 mins by Western blot analysis; assay type: cell-based; method in brief: as §3
[12] = biological target: T1, Signal transducer and activator of transcription 1 (Mus musculus) (UniProt P42225); test: Inhibition of STAT1 phosphorylation in LPS-induced mouse RAW264.7 cells incubated for 10 mins prior to LPS-challenge measured after 30 mins by Western blot analysis; assay type: cell-based; method in brief: as §3
T1 sequence (whole entry): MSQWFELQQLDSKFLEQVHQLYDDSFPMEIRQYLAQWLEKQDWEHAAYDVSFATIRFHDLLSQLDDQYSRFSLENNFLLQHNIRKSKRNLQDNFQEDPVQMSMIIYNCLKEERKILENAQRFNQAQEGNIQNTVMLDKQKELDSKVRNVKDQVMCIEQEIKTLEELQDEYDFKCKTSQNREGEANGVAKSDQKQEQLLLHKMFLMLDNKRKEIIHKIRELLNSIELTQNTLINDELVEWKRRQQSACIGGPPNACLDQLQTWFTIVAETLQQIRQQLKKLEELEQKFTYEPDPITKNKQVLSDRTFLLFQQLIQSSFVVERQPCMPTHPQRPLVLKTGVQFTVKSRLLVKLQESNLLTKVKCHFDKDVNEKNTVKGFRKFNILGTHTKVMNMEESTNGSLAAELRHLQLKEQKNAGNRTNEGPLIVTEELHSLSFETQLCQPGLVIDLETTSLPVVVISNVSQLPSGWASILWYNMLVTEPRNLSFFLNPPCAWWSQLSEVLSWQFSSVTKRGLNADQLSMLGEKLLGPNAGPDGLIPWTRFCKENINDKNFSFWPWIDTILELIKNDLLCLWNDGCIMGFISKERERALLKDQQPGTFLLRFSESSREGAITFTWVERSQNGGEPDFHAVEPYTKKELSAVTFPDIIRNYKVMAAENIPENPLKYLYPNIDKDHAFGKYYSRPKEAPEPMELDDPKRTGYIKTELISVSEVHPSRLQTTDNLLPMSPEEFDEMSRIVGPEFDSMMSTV

SMILES | inhibition at 10 µM (RAW264.7 [1]) [%] | inhibition at 30 µM (RAW264.7 [2]) [%] | IC50 (RAW264.7 [3]) [µM] | inhibition at 1 µM (RAW264.7 [4]) [%] | viability at 18 h, 10 µM [5] [%] | viability at 18 h, 30 µM [6] [%] | inhibition at 3 µM (RAW264.7 [7]) [%] | viability at 18 h, 3 µM [8] [%] | inhibition (RAW264.7 [9]) | inhibition (RAW264.7 [10]) | inhibition [11] | inhibition [12]
CCCc1cc(=O)oc2c3c(c(C(=O)C(C)CC)c(O)c12)OC(C)(C)C=C3 (configuration not stated) | 10.6 | 13.3 | > 30 |  |  |  |  |  |  |  |  | 
CCC(C)C(=O)c1c(O)c(C/C=C(\C)CCC=C(C)C)c(O)c2c([C@@H](O)CC)cc(=O)oc12 (some centres not stated) [SURANGIN C] | 56.7 | 71.3 | 6.8 | 18.1 | 61.7 | 42.9 | 40.8 |  |  |  |  | 
CCCC(=O)c1c(O)c(C/C=C(\C)CCC=C(C)C)c(O)c2c([C@@H](O)CC)cc(=O)oc12 [KAYEASSAMIN A] | 29.7 | 56.6 | 26.6 | 5 |  | 82.4 | 15 |  |  |  |  | 
CCC(C)C(=O)c1c2c(c3oc(=O)cc(-c4ccccc4)c3c1O)C=CC(C)(C)O2 (configuration not stated) | 12.9 | 18.3 | > 30 |  |  |  |  |  |  |  |  | 
CCC(C)C(=O)c1c(O)c(CC=C(C)C)c(O)c2c([C@H](CC)OC(C)=O)cc(=O)oc12 (some centres not stated) | 50.5 | 89.1 | 7.9 | -1.5 | 29.9 | 11 | 24.2 | 55.3 |  |  |  | 
CCCC(=O)c1c(O)c(CC=C(C)C)c2oc(=O)cc([C@@H](O)CC)c2c1O [KAYEASSAMIN E] | 67.1 | 63.8 | 6.1 | 38.7 | 42.8 | 42.2 | 38.8 |  |  |  |  | 
CCCC(=O)c1c2c(c3oc(=O)cc(CCC)c3c1O)C=CC(C)(C)O2 | 9.9 | 13.8 | > 30 |  |  |  |  |  |  |  |  | 
CCC(C)C(=O)c1c(O)c(CC=C(C)C)c2oc(=O)cc([C@@H](O)CC)c2c1O (some centres not stated) [KAYEASSAMIN F] | 60.7 | 63.1 | 6 | 31.4 | 55.2 | 31.5 | 41.3 |  |  |  |  | 
CC[C@H](O)c1cc(=O)oc2c(CC=C(C)C)c(O)c(C(=O)CC(C)C)c(O)c12 [KAYEASSAMIN G] | 81.5 | 72.3 | 0.8 | 51 |  | 83.7 | 55.9 |  | Active | inactive | inactive | Dose-dependent effect
CCCC(=O)c1c(O)c(CC=C(C)C)c2oc(=O)cc(-c3ccccc3)c2c1O [MAMMEA A/AC] | 46.9 | 67.6 | 13 | 0.6 |  | 96.8 | 14.2 |  |  |  |  | 
CCC(C)C(=O)c1c(O)c(C/C=C(\C)CCC=C(C)C)c(O)c2c([C@H](CC)OC(C)=O)cc(=O)oc12 (some centres not stated) [SURANGIN B] | 74.3 | 91.1 | 5 | 8.5 | 42.3 | 18.1 | 35.7 | 67.1 |  |  |  | 
O=C(/C=C/c1ccc(O)c(O)c1)OCCc1ccccc1 [CAFFEIC ACID PHENETHYL ESTER] | 98.4 | 100 | 3.8 | 5.4 | 76.4 | 15.6 | 45.7 |  |  |  |  | 
CCCC(=O)c1c(O)c2c(c3c([C@@H](O)CC)cc(=O)oc13)OC(C)(C)C=C2 [DEACETYLMAMMEA E/BC CYCLO D] | 33.1 | 62.3 | 19.7 | 15.1 |  | 107 | 20.2 |  |  |  |  | 
Oc1ccc(-c2nc(-c3ccncc3)c(-c3ccc(F)cc3)[nH]2)cc1 [SB-202190] | 36.8 | 70.2 | 16 |  |  | 81.4 |  |  |  |  |  | 
CCCC(=O)c1c2c(c3oc(=O)cc(-c4ccccc4)c3c1O)C=CC(C)(C)O2 | 9.4 | 14.3 | > 30 |  |  |  |  |  |  |  |  | 
CC[C@H](OC(C)=O)c1cc(=O)oc2c(C(=O)CC(C)C)c(O)c(C/C=C(\C)CCC=C(C)C)c(O)c12 [MAMMEASIN B] | 64.7 | 88.2 | 6.4 | 0.6 | 20.2 | 13.6 | 31.1 | 60.3 |  |  |  | 
CC[C@H](O)c1cc(=O)oc2c(C(=O)CC(C)C)c(O)c(C/C=C(\C)CCC=C(C)C)c(O)c12 [SURANGIN D] | 55.4 | 74 | 6.2 | 22.7 |  | 104 | 41.1 |  |  |  |  | 
